Experiments:
[1] = Cytotoxicity against human DU145 cells after 48 hrs by SRB assay; assay type: functional; conditions: DU-145, 48 h
How it was run: (§1)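 NCI-60 five-dose screen: compounds dissolved in DMSO/H2O, tested at five 10-fold dilutions (10^-4 to 10^-8 M) for 48 h. Growth measured by sulforhodamine B optical density at time zero and after 48 h drug or vehicle exposure. Percentage growth calculated relative to control. GI50 is the molar concentration giving 50% reduction in net cell growth versus day-0 cell numbers.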

MCF7 = assay: Cytotoxicity against human MCF7 cells after 48 hrs by SRB assay; assay type: functional; conditions: MCF7, 48 h; how it was run: as §1
MDA-MB-231 = assay: Cytotoxicity against human MDA-MB-231 cells after 48 hrs by SRB assay; assay type: functional; conditions: MDA-MB-231, 48 h; how it was run: as §1
[2] = Cytotoxicity against human Hs 578T cells after 48 hrs by SRB assay; assay type: functional; how it was run: as §1
[3] = Cytotoxicity against human BT549 cells after 48 hrs by SRB assay; assay type: functional; conditions: BT-549, 48 h; how it was run: as §1
T47D = assay: Cytotoxicity against human T47D cells after 48 hrs by SRB assay; assay type: functional
How it was run: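 NCI-60 five-dose screen. Compounds dissolved in DMSO/H2O and tested at five 10-fold dilutions (10^-4 to 10^-8 M) for 48 h. Growth read by sulforhodamine B optical density at time zero and after 48 h of exposure to compound or vehicle. Percent growth calculated against control. GI50 is the molar concentration giving 50% reduction in net cell growth relative to cell number on day 0.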

MDA-MB-468 = assay: Cytotoxicity against human MDA-MB-468 cells after 48 hrs by SRB assay; assay type: functional; conditions: MDA-MB-468, 48 h; how it was run: as §1
Tubulin = Tubulin (Sus scrofa, UniProt P02554+P02550); assay: Inhibition of porcine brain tubulin polymerization by spectrophotometric analysis
How it was run: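 Tubulin at 4 mg/mL in cold 80 mM PIPES pH 6.9 with 2 mM MgCl2, 0.5 mM EGTA, GTP and 10% glycerol. Compound (added as 10x stock in 50% DMSO) or DMSO was preincubated 2 min at 37 °C in a prewarmed plate. Cold tubulin was then added, and polymerization at 37 °C was followed by A340 over time. Dose-response, mean ± s.d., n=3.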

CCRF-CEM = assay: Cytotoxicity against human CCRF-CEM cells after 48 hrs by SRB assay; assay type: functional; how it was run: as §1
[4] = Cytotoxicity against human HL-60(TB) cells after 48 hrs by SRB assay; assay type: functional; conditions: HL-60, 48 h; how it was run: as §1
K562 = assay: Cytotoxicity against human K562 cells after 48 hrs by SRB assay; assay type: functional; conditions: K562, 48 h; how it was run: as §1
[5] = Cytotoxicity against human MOLT4 cells after 48 hrs by SRB assay; assay type: functional; conditions: MOLT-4, 48 h; how it was run: as §1
[6] = Cytotoxicity against human RPMI8226 cells after 48 hrs by SRB assay; assay type: functional; conditions: RPMI-8226, 48 h; how it was run: as §1
SR = assay: Cytotoxicity against human SR cells after 48 hrs by SRB assay; assay type: functional; how it was run: as §1
A549 = assay: Cytotoxicity against human A549 cells after 48 hrs by SRB assay; assay type: functional; conditions: A549, 48 h; how it was run: as §1
NCI-H226 = assay: Cytotoxicity against human NCI-H226 cells after 48 hrs by SRB assay; assay type: functional; conditions: NCI-H226, 48 h; how it was run: as §1
NCI-H23 = assay: Cytotoxicity against human NCI-H23 cells after 48 hrs by SRB assay; assay type: functional; conditions: NCI-H23, 48 h; how it was run: as §1
NCI-H460 = assay: Cytotoxicity against human NCI-H460 cells after 48 hrs by SRB assay; assay type: functional; conditions: NCI-H460, 48 h; how it was run: as §1
NCI-H522 = assay: Cytotoxicity against human NCI-H522 cells after 48 hrs by SRB assay; assay type: functional; conditions: NCI-H522, 48 h; how it was run: as §1
[7] = Cytotoxicity against human COLO205 cells after 48 hrs by SRB assay; assay type: functional; conditions: COLO 205, 48 h; how it was run: as §1
[8] = Cytotoxicity against human HCC2998 cells after 48 hrs by SRB assay; assay type: functional; conditions: HCC 2998, 48 h; how it was run: as §1
[9] = Cytotoxicity against human HCT116 cells after 48 hrs by SRB assay; assay type: functional; conditions: HCT-116, 48 h; how it was run: as §1
[10] = Cytotoxicity against human HCT15 cells after 48 hrs by SRB assay; assay type: functional; conditions: HCT-15, 48 h; how it was run: as §1
HT-29 = assay: Cytotoxicity against human HT-29 cells after 48 hrs by SRB assay; assay type: functional; conditions: HT-29, 48 h; how it was run: as §1
KM12 = assay: Cytotoxicity against human KM12 cells after 48 hrs by SRB assay; assay type: functional; conditions: KM12, 48 h; how it was run: as §1
[11] = Cytotoxicity against human SW620 cells after 48 hrs by SRB assay; assay type: functional; conditions: SW-620, 48 h; how it was run: as §1
[12] = Cytotoxicity against human SF268 cells after 48 hrs by SRB assay; assay type: functional; conditions: SF-268, 48 h; how it was run: as §1

## COc1cc(-c2n[nH]nc2-c2c[nH]c3ccccc23)cc(OC)c1OC
[1]
  GI50: 90 nM
MCF7
  GI50: 29 nM
MDA-MB-231
  GI50: 89 nM
[2]
  GI50: 42 nM
[3]
  GI50: 28 nM
T47D
  GI50: 48 nM
MDA-MB-468
  GI50: 42 nM
Tubulin
  IC50: 18500 nM
CCRF-CEM
  GI50: 48 nM
[4]
  GI50: 46 nM
K562
  GI50: 53 nM
[5]
  GI50: 160 nM
[6]
  GI50: 90 nM
SR
  GI50: 90 nM
A549
  GI50: 90 nM
NCI-H226
  GI50: 390 nM
NCI-H23
  GI50: 270 nM
NCI-H460
  GI50: 42 nM
NCI-H522
  GI50: 21 nM
[7]
  GI50: 34 nM
[8]
  GI50: 440 nM
[9]
  GI50: 41 nM
[10]
  GI50: 35 nM
HT-29
  GI50: 33 nM
KM12
  GI50: 45 nM
[11]
  GI50: 43 nM
[12]
  GI50: 71 nM

Reference: ChEMBL document CHEMBL3751743, “Synthesis and anti-cancer screening of novel heterocyclic-(2H)-1,2,3-triazoles as potential anti-cancer agents” (Medchemcomm, 2015)
